# In ChEMBL document CHEMBL5143527, “Discovery and optimization of cyclohexane-1,4-diamines as allosteric MALT1 inhibitors” (Eur J Med Chem, 2022):
# What was measured:
# Cytochrome P450 2D6 = Cytochrome P450 2D6 (Homo sapiens, UniProt P10635); assay: Inhibition of CYP2D6 (unknown origin); assay type: ADME
# [1] = biological target: T1, Mucosa-associated lymphoid tissue lymphoma translocation protein 1 (Homo sapiens, UniProt Q9UDY8); assay: Inhibition of human MALT1 assessed as cleavage of substrate using fluorescent labeled Ac-LRSR-Rh110 peptide as substrate incubated for 30 mins followed by substrate addition and measured after 3 to 4 hrs by FRET assay
# T1 sequence (Q9UDY8 whole entry): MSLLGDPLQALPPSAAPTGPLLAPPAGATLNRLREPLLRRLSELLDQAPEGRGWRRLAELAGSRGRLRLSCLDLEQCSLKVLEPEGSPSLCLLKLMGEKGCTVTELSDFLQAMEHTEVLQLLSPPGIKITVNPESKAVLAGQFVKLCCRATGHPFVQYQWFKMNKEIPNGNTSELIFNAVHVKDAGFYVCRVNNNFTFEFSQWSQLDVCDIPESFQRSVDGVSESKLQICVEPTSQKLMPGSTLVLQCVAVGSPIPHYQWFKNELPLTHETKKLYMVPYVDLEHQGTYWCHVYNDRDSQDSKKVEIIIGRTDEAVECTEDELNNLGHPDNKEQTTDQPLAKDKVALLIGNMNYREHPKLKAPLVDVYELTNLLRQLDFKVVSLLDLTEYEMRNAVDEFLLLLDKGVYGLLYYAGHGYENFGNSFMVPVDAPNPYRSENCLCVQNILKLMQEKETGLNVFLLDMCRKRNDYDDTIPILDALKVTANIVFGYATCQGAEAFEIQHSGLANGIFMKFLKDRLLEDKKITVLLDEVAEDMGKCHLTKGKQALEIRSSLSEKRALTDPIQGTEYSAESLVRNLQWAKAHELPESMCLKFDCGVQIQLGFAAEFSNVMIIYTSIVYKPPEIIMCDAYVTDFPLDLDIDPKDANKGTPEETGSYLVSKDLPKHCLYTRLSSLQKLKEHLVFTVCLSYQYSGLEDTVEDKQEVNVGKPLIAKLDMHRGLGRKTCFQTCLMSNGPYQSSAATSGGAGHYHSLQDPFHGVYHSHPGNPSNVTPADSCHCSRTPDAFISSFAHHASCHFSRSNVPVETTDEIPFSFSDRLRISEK
# Procedure, shortened: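 Fluorogenic MALT1 cleavage assay with the tetrapeptide LRSR carrying rhodamine 110 and a non-fluorescent quencher; signal read as FRET. Horseradish peroxidase and resazurin redox counter-assays used to exclude artefacts. Values are the mean of at least three independent measurements, with standard deviation.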
# [2] = Passive permeability of compound across apical to basolateral in human Caco2 cells at 10 uM and measured upto 120 mins by LC-MS/MS analysis; assay type: ADME, cell-based; conditions: Caco-2
# Procedure, shortened: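 Apical-to-basolateral passive permeability across Caco-2 monolayers, run in the presence of inhibitors of the efflux transporters P-gp, BCRP and MRP2.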
# Cytochrome P450 1A2 = biological target: T2, Cytochrome P450 1A2 (Homo sapiens, UniProt P05177); assay: Inhibition of CYP1A2 (unknown origin); assay type: ADME
# T2 sequence (P05177 whole entry): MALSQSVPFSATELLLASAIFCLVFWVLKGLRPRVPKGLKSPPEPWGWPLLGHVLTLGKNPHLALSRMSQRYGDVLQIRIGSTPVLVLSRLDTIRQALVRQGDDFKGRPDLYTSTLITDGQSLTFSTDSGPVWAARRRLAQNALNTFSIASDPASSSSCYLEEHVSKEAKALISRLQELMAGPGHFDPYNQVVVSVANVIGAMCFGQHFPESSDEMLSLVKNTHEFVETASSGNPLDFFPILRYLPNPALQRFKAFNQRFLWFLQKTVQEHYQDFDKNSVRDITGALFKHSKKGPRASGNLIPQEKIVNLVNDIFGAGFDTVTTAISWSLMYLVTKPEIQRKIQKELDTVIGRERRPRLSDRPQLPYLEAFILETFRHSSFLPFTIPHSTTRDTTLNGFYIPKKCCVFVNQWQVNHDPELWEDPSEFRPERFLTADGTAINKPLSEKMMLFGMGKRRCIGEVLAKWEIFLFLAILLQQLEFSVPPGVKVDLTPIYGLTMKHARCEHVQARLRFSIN
# Cytochrome P450 2C9 = Cytochrome P450 2C9 (Homo sapiens, UniProt P11712); assay: Inhibition of CYP2C9 (unknown origin); assay type: ADME
# Sequence of Cytochrome P450 2C9 (P11712 whole entry): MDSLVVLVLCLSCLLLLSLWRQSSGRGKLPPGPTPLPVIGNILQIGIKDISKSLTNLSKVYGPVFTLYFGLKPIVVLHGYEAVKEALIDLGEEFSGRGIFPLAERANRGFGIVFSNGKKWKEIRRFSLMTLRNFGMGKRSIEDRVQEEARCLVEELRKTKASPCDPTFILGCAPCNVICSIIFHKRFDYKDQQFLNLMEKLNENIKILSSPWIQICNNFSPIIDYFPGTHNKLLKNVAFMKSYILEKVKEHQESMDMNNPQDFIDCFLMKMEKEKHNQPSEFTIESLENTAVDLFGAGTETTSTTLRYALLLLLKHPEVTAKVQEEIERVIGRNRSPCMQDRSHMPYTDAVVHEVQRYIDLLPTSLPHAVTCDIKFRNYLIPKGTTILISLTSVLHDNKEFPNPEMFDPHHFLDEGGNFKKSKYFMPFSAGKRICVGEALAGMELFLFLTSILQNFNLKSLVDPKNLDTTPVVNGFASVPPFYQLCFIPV
# Cytochrome P450 3A4 = Cytochrome P450 3A4 (Homo sapiens, UniProt P08684); assay: Inhibition of CYP3A4 (unknown origin); assay type: ADME
# Sequence of Cytochrome P450 3A4 (P08684 whole entry): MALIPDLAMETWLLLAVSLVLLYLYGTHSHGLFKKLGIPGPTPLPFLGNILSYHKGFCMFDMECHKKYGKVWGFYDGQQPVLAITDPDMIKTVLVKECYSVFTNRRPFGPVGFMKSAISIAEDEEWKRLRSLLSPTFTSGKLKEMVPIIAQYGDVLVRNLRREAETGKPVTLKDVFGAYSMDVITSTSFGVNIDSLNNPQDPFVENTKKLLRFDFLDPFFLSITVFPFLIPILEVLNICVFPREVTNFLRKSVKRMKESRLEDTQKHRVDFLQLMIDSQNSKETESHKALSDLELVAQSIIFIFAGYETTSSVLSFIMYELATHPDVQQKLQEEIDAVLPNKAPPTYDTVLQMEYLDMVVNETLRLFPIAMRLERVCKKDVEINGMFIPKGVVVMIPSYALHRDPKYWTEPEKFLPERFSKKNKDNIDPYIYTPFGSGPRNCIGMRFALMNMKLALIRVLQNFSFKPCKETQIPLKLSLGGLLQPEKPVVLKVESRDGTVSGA
# [3] = Lipophilicity, log D of compound at 7.4 by LC-MS analysis; assay type: physicochemical; conditions: pH 7.4
# Procedure, shortened: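 ChromlogD at pH 7.4: retention time on an LCMS system with an aqueous mobile phase, converted to lipophilicity with a calibration curve.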
# [4] = biological target: T1, Mucosa-associated lymphoid tissue lymphoma translocation protein 1; assay: Inhibition of human MALT1 in human MCF7 cells assessed as MALT1 mediated cleavage of human A20 in cytosol by fluorescence microscopy; assay type: subcellular
# Procedure, shortened: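 Cellular MALT1 activity in MCF7 cells, read as inhibition of MALT1-mediated cleavage of human A20.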
# [5] = Oral bioavailability in Wistar Han rat at 0.9 mg/kg; assay type: ADME, organism-based; conditions: in vivo
# [6] = Metabolic stability in human liver microsomes assessed as intrinsic clearance by LC-MS/MS analysis; assay type: ADME, Microsome; conditions: read-out: CLH
# Procedure, shortened: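 Human liver microsomes, compound incubated; intrinsic clearance from disappearance of the parent compound over time.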
# [7] = Volume of distribution at steady state in Wistar Han rat at 0.9 mg/kg, po or 0.5 mg/kg, iv; assay type: ADME, organism-based; conditions: in vivo
# [8] = Solubility of compound in PBS at pH 7.4 incubated for 20 to 24 hrs under shaking condition by LC-MS analysis; assay type: physicochemical; conditions: time 20-24 hrs
# Procedure, shortened: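 Dried-DMSO solubility: 10 mM DMSO stock dried down, residue resolubilized in 0.1 M phosphate buffer, pH 7.4.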
# Cytochrome P450 2C19 = Cytochrome P450 2C19 (Homo sapiens, UniProt P33261); assay: Inhibition of CYP2C19 (unknown origin); assay type: ADME
# Sequence of Cytochrome P450 2C19 (P33261 whole entry): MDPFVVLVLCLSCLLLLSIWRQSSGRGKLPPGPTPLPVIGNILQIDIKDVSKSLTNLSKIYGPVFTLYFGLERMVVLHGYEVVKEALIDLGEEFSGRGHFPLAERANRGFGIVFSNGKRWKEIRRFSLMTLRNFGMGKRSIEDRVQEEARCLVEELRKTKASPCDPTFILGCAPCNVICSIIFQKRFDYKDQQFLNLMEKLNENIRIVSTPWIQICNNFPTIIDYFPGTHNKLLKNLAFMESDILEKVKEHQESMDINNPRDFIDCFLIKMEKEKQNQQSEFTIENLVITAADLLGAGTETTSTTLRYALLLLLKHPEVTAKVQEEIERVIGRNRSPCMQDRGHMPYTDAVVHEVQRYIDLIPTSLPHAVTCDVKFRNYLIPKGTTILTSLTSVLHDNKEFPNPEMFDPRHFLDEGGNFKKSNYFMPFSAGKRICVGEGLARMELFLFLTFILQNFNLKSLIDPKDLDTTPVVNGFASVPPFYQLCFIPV
# [9] = biological target: Voltage-gated inwardly rectifying potassium channel KCNH2 (Homo sapiens, UniProt Q12809); assay: Inhibition of human ERG; assay type: toxicity
# Sequence of Voltage-gated inwardly rectifying potassium channel KCNH2 (Q12809 whole entry): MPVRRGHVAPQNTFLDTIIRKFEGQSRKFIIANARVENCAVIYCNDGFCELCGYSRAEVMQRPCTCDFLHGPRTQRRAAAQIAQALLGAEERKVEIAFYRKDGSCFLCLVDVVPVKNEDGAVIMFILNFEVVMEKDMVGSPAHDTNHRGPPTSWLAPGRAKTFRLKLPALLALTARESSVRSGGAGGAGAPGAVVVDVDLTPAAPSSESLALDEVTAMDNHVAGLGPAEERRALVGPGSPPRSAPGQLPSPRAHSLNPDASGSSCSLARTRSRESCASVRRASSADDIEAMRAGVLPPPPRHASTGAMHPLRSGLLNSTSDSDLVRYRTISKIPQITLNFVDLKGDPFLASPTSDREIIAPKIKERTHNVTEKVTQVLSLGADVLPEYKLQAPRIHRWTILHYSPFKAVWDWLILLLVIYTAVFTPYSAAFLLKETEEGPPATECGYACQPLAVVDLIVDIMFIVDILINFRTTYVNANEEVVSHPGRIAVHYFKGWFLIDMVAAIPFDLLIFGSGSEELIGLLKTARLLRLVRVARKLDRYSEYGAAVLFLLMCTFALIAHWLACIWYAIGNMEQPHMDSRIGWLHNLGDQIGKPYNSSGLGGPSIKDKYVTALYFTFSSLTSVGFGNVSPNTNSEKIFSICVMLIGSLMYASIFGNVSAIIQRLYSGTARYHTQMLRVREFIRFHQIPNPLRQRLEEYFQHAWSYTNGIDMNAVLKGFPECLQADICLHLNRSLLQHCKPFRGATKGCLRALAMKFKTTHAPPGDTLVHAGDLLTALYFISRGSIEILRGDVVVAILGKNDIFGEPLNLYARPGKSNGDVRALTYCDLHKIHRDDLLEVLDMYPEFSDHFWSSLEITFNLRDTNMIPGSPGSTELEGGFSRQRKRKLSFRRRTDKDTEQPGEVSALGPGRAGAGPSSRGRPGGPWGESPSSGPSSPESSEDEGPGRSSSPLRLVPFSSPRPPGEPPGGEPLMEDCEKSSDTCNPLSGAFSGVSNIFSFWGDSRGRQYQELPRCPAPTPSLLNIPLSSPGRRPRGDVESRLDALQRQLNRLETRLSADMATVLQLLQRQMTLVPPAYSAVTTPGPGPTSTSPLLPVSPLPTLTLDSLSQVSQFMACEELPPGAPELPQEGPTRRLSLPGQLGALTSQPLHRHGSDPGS
# [10] = Half life in Wistar Han rat at 0.9 mg/kg, po or 0.5 mg/kg, iv; assay type: ADME, organism-based; conditions: in vivo
# [11] = AUC in Wistar Han rat at 0.9 mg/kg, po or 0.5 mg/kg, iv; assay type: ADME, organism-based; parameters: dose 0.9 mg/kg, route po; conditions: in vivo
# [12] = Metabolic stability in rat hepatocyte assessed as intrinsic clearance by LC-MS/MS analysis; assay type: ADME, cell-based; conditions: hepatocytes
# Procedure, shortened: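 Rat hepatocytes, compound incubated; intrinsic clearance (per 10⁶ cells) from disappearance of the parent compound over time.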
# Sequence of Cytochrome P450 2D6 (P10635 whole entry): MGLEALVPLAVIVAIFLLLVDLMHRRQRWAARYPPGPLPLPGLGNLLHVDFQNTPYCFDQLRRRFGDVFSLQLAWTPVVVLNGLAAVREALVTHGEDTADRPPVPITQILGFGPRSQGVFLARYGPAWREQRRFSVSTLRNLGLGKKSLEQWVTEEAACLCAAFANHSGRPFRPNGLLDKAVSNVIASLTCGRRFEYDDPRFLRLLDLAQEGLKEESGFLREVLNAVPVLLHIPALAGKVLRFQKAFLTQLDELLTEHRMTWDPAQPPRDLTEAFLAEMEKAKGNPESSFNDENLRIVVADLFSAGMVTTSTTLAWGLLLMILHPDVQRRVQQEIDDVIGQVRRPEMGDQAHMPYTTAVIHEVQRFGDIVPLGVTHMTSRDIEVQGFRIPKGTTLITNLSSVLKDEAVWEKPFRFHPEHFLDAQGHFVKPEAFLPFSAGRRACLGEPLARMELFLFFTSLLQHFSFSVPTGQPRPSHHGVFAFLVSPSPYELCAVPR
SMILES,IC50 [1] [µM],logD [3],microsomal CLint [6] [µL/min/mg],other results
FC(F)(F)c1nccc(N[C@H]2CC[C@@H](Nc3ccc4nnc(Cl)n4n3)CC2)n1,0.3,3.1,< 3,"IC50 (Cytochrome P450 2D6): > 30 µM; Papp A→B at 2 h, 10 µM [2]: 44 ×10⁻⁶ cm/s; IC50 (Cytochrome P450 1A2): > 30 µM; IC50 (Cytochrome P450 2C9): 10 µM; IC50 (Cytochrome P450 3A4): 18 µM; IC50 [4]: 3.2 µM; bioavailability [5]: 72%; Vdss [7]: 2.2 L/kg; solubility [8]: 19 µM; IC50 (Cytochrome P450 2C19): 14 µM; IC50 [9]: 24 µM; half-life [10]: 4 h; AUC [11]: 3.21 µM·h"
FC(F)(F)c1nccc(N[C@H]2CC[C@@H](Nc3ccc4nncn4n3)CC2)n1,35,1.7,< 3,
FC(F)(F)c1nccc(N[C@H]2CC[C@@H](Nc3ccc4nnc(C5CC5)n4n3)CC2)n1,4.5,4.5,< 3,
FC(F)(F)c1nccc(N[C@H]2CC[C@@H](Nc3ccc4ncc(Cl)n4n3)CC2)n1,0.4,4.3,9.9,
FC(F)(F)c1nccc(N[C@H]2C[C@@H](CNc3ccc4nnc(Cl)n4n3)C2)n1,17,2.5,36,
Clc1nnc2ccc(N[C@H]3CC[C@@H](Nc4ccncn4)CC3)nn12,31,0.7,25,
FC(F)(F)c1nccc(N[C@H]2CC[C@@H](Nc3ccc4nnc(C(F)(F)F)n4n3)CC2)n1,1.8,3.8,< 3,
FC(F)(F)c1nccc(N[C@H]2CC[C@@H](Nc3ccnc(C(F)(F)F)n3)CC2)n1,2.2,4.3,< 3,CLH [12]: < 1 10^-6uL/min; solubility [8]: 37 µM
CN(c1ccc2nnc(Cl)n2n1)[C@H]1CC[C@@H](Nc2ccnc(C(F)(F)F)n2)CC1,0.5,3.5,12,
FC(F)(F)c1nccc(N[C@H]2CC[C@@H](Oc3ccc4nnc(Cl)n4n3)CC2)n1,7.2,3.5,< 3,
FC(F)(F)c1nccc(N[C@H]2C[C@@H](Nc3ccc4nnc(Cl)n4n3)C2)n1,> 50,2.2,6.9,
CN(c1ccnc(C(F)(F)F)n1)[C@H]1CC[C@@H](Nc2ccc3nnc(Cl)n3n2)CC1,1.1,3.6,18,
FC(F)(F)c1cccc(N[C@H]2CC[C@@H](Nc3ccnc(C(F)(F)F)n3)CC2)c1,1.8,> 5.3,7.5,
FC(F)(F)c1nccc(N[C@]23CC[C@](Nc4ccc5nnc(Cl)n5n4)(CC2)CC3)n1,4.2,3,11,
FC(F)(F)c1nccc(N2CCN(c3ccc4nnc(Cl)n4n3)CC2)n1,> 50,2.4,< 3,
FC(F)(F)c1nccc(N[C@H]2CC[C@@H](Nc3ccncn3)CC2)n1,> 50,1.9,18,
FC(F)(F)c1cc(N[C@H]2CC[C@@H](Nc3ccc4nnc(Cl)n4n3)CC2)ccn1,1.5,2.9,11,
Cc1nnc2ccc(N[C@H]3CC[C@@H](Nc4ccnc(C(F)(F)F)n4)CC3)nn12,4.7,2.3,< 3,
FC(F)(F)c1nccc(N[C@H]2CC[C@@H](Nc3ncnc4sccc34)CC2)n1,5,2.9,22,
FC(F)(F)c1nccc(NC2CCN(c3ccc4nnc(Cl)n4n3)CC2)n1,6.1,2.6,50,
FC(F)(F)c1nccc(N2CCC(Nc3ccc4nnc(Cl)n4n3)CC2)n1,> 50,2.9,50,
Nc1nnc2ccc(N[C@H]3CC[C@@H](Nc4ccnc(C(F)(F)F)n4)CC3)nn12,26,1.4,< 3,
FC(F)(F)c1nccc(O[C@H]2CC[C@@H](Nc3ccc4nnc(Cl)n4n3)CC2)n1,1.2,3.7,< 3,

# Further compounds by falling IC50 [1], results first:
IC50 [1] [µM],logD [3],microsomal CLint [6] [µL/min/mg],SMILES,other results
23,2.7,31,FC(F)(F)c1nccc(NCC2CCN(c3ccc4nnc(Cl)n4n3)CC2)n1,
18,2.5,23,FC(F)(F)c1nccc(NC[C@H]2C[C@@H](Nc3ccc4nnc(Cl)n4n3)C2)n1,
7.5,2.8,26,FC(F)(F)c1nccc(N[C@H]2CC[C@@H](Nc3ccc4cnccc4n3)CC2)n1,
7.2,4.6,5.2,FC(F)(F)c1nccc(N[C@H]2CC[C@@H](Nc3cnc4ccccc4c3)CC2)n1,
6.1,2.8,37,FC(F)(F)c1nccc(N2CCC(CNc3ccc4nnc(Cl)n4n3)CC2)n1,
1.4,5.2,9.2,FC(F)(F)c1cccc(N[C@H]2CC[C@@H](Nc3ccc4nnc(Cl)n4n3)CC2)c1,
1.1,3.4,17,FC(F)(F)c1nccc(N[C@@H]2CC[C@H](Nc3ccc4nnc(Cl)n4n3)C2)n1 (racemic),
1.1,2.9,< 3,FC(F)(F)c1nccc(N[C@H]2CC[C@@H](Nc3ccc4nnc(Br)n4n3)CC2)n1,IC50 [4]: 6.1 µM
0.8,2.8,29,CSc1nnc2ccc(N[C@H]3CC[C@@H](Nc4ccnc(C(F)(F)F)n4)CC3)nn12,IC50 [4]: 5.9 µM
0.6,3.8,< 3,COc1ncc(N[C@H]2CC[C@@H](Nc3ccc4nnc(Cl)n4n3)CC2)cc1Cl,
